{"source": "ChEMBL document CHEMBL3046415", "about": "“Improved microwave-mediated synthesis of 3-(3-aryl-1,2,4-oxadiazol-5-yl)propionic acids and their larvicidal and fungal growth inhibitory properties” (2009)", "format_in_all_cases": "functional", "key": {"Fusarium lateritium": {"test_system": "Fusarium lateritium", "assay": "Antifungal activity against Fusarium lateritium assessed as growth inhibition at 2 ug/ml after 72 hr by disk diffusion test", "settings": "read-out: GI", "procedure,_shortened": "(§1)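 Strains from a university mycology culture collection, grown on PDA at 28 °C for 8–15 d until plates were covered. Mycelial disks ([…]) were cut from colony edges and placed on test plates. Ethylene glycol served as negative control. Plates were incubated at 28 °C for up to 72 h in triplicate. Percent inhibition was calculated from reduction in growth diameter.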"}, "Fusarium verticillioides [1]": {"test_system": "Fusarium verticillioides", "assay": "Antifungal activity against Fusarium verticillioides assessed as growth inhibition at 2 ug/ml after 48 hr by disk diffusion test", "procedure,_shortened": "as §1"}, "Fusarium verticillioides [2]": {"test_system": "Fusarium verticillioides", "assay": "Antifungal activity against Fusarium verticillioides assessed as growth inhibition at 2 ug/ml after 72 hr by disk diffusion test", "procedure,_shortened": "as §1"}, "Fusarium decemcellulare": {"test_system": "Fusarium decemcellulare", "assay": "Antifungal activity against Fusarium decemcellulare assessed as growth inhibition at 2 ug/ml after 72 hr by disk diffusion test", "settings": "read-out: GI", "procedure,_shortened": "as §1"}, "Fusarium solani": {"test_system": "Fusarium solani", "assay": "Antifungal activity against Fusarium solani assessed as growth inhibition at 2 ug/ml after 72 hr by disk diffusion test", "settings": "read-out: GI", "procedure,_shortened": "as §1"}}, "note": "The source made the active and inactive calls. No cut-off for these calls is given here.", "data": [{"smiles": "COc1ccc(-c2noc(CCC(=O)O)n2)cc1", "values": [{"measurement": "inhibition of growth at 2 µg/mL", "setting": "Fusarium lateritium", "value": 45.8, "unit": "%"}, {"measurement": "growth inhibition (GI)", "setting": "Fusarium verticillioides [1]", "value": "Active"}, {"measurement": "growth inhibition (GI)", "setting": "Fusarium verticillioides [2]", "value": "inactive"}, {"measurement": "inhibition of growth at 2 µg/mL", "setting": "Fusarium decemcellulare", "value": 52.8, "unit": "%"}]}, {"smiles": "O=C(O)CCc1nc(-c2ccc(Cl)cc2)no1", "values": [{"measurement": "growth inhibition (GI)", "setting": "Fusarium verticillioides [1]", "value": "Active"}, {"measurement": "growth inhibition (GI)", "setting": "Fusarium verticillioides [2]", "value": "inactive"}, {"measurement": "inhibition of growth at 2 µg/mL", "setting": "Fusarium decemcellulare", "value": 66, "unit": "%"}, {"measurement": "inhibition of growth at 2 µg/mL", "setting": "Fusarium solani", "value": 59.7, "unit": "%"}]}, {"smiles": "O=C(O)CCc1nc(-c2ccc(Br)cc2)no1", "values": [{"measurement": "growth inhibition (GI)", "setting": "Fusarium verticillioides [1]", "value": "Active"}, {"measurement": "growth inhibition (GI)", "setting": "Fusarium verticillioides [2]", "value": "inactive"}]}, {"smiles": "Cc1cccc(-c2noc(CCC(=O)O)n2)c1", "values": [{"measurement": "growth inhibition (GI)", "setting": "Fusarium verticillioides [1]", "value": "Active"}, {"measurement": "growth inhibition (GI)", "setting": "Fusarium verticillioides [2]", "value": "inactive"}]}, {"smiles": "O=C(O)CCc1nc(-c2ccc(F)cc2)no1", "values": [{"measurement": "inhibition of growth at 2 µg/mL", "setting": "Fusarium lateritium", "value": 43, "unit": "%"}, {"measurement": "growth inhibition (GI)", "setting": "Fusarium verticillioides [1]", "value": "Active"}, {"measurement": "growth inhibition (GI)", "setting": "Fusarium verticillioides [2]", "value": "inactive"}]}, {"smiles": "Cc1ccccc1-c1noc(CCC(=O)O)n1", "values": [{"measurement": "growth inhibition (GI)", "setting": "Fusarium verticillioides [1]", "value": "Active"}, {"measurement": "growth inhibition (GI)", "setting": "Fusarium verticillioides [2]", "value": "inactive"}]}, {"smiles": "O=C(O)CCc1nc(-c2ccccc2)no1", "values": [{"measurement": "inhibition of growth at 2 µg/mL", "setting": "Fusarium verticillioides [1]; read-out: GI", "value": 52.8, "unit": "%"}, {"measurement": "inhibition of growth at 2 µg/mL", "setting": "Fusarium verticillioides [2]; read-out: GI", "value": 52.8, "unit": "%"}]}, {"smiles": "O=C(O)CCc1nc(-c2ccc([N+](=O)[O-])cc2)no1", "values": [{"measurement": "growth inhibition (GI)", "setting": "Fusarium verticillioides [1]", "value": "Active"}, {"measurement": "growth inhibition (GI)", "setting": "Fusarium verticillioides [2]", "value": "inactive"}]}, {"smiles": "Cc1ccc(-c2noc(CCC(=O)O)n2)cc1", "values": [{"measurement": "growth inhibition (GI)", "setting": "Fusarium verticillioides [1]", "value": "Active"}, {"measurement": "growth inhibition (GI)", "setting": "Fusarium verticillioides [2]", "value": "inactive"}]}]}
